Active and inactive are the calls of the source. The calls are words filed in the database; no cut-off is given here.
What was measured:
HeLa = experiment: Cytotoxicity against human HeLa cells assessed as reduction in cell viability at 0.1 to 100 uM incubated for 24 to 48 hrs by Alamar blue colorimetric assay; type: cell-based; conditions: dose lower 0.1 µM, time lower 24 hrs, dose upper 100 µM, time upper 48 hrs
Outline: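 Resazurin (alamarBlue) metabolic viability read-out in HeLa cells exposed for 24 and 48 h to 0.1, 1, 10, 50 and 100 μM compound.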

[1] = biological target: Heat shock protein beta-1 (Homo sapiens) (UniProt P04792); experiment: Disaggregation of protein aggregates in human HeLa cells expressing HSP27:GFP assessed as number of HSP27:GFP foci per cell at 50 uM for 12 hr in presence of nilotinib by green fluorescent protein based confocal microscopy (rvb = 0.71)
Outline: (§1)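 Sensor HeLa cells (HSP27:GFP) were kept for 48 h with 5 μM nilotinib, and 50 μM compound was co-added for the final 12 h in 0.5% EtOH vehicle. Green foci per cell (count and mean area) were quantified by fluorescence microscopy. Data are mean ± SD, n = 4–10, about 4700 cells per condition. Comparison was against nilotinib alone by unpaired t test.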

[2] = biological target: Amyloid-beta precursor protein (Homo sapiens) (UniProt P05067); experiment: Inhibition of amyloid beta (1 to 42) (unknown origin) aggregation assessed as reduction in fluorescence intensity at 20 uM measured upto 30 h by thioflavin-T fluorescence assay
Outline: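 Aβ1–42 peptide (10 μM) fibrillation with 20 μM compound was followed over time by thioflavin-T fluorescence, with quercetin as positive control. Inhibition was judged from reduction of final fluorescence intensity.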

[3] = biological target: Heat shock protein beta-1 (Homo sapiens) (UniProt P04792); experiment: Disaggregation of protein aggregates in human HeLa cells expressing HSP27:GFP assessed as HSP27:GFP foci area per cell cell at 50 uM for 12 hr in presence of nilotinib by green fluorescent protein based confocal microscopy (rvb = 0.71); outline: as §1
[4] = biological target: Amyloid-beta precursor protein (Homo sapiens) (UniProt P05067); experiment: Disaggregation of aggregated huamn amyloid beta (1 to 42) fibrils in human SH-SY5Y cells assessed as decrease the area of foci to basal levels at 50 uM for 12 hour by confocal microscopy relative to control; type: cell-based
Outline: (§2)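 SH-SY5Y cells were loaded for 16 h with preaggregated synthetic Aβ1–42, then given compound at 50 μM for a further 12 h in 0.5% EtOH vehicle. Cells were fixed, stained with Proteostat and imaged by confocal microscopy. Number and average area of aggregate foci per cell were scored over 10–20 fields, n = 2, about 370 cells per condition. Data are mean ± SD, unpaired t test.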

[5] = biological target: Amyloid-beta precursor protein (Homo sapiens) (UniProt P05067); experiment: Disaggregation of aggregated human amyloid beta (1 to 42) preformed fibrils in human SH-SY5Y cells assessed as decrease the number of foci to basal levels at 50 uM for 12 hrs by confocal microscopy relative to control; type: cell-based; outline: as §2
[6] = biological target: Heat shock protein beta-1 (Homo sapiens) (UniProt P04792); experiment: Aggregation in human HeLa cells expressing HSP27:GFP protein sensor assessed as number of HSP27:GFP foci per cell at 5 uM incubated for 48 hr by green fluorescent protein based confocal microscopy (rvb = 0.71)
Outline: (§3)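 HeLa cells stably expressing the HSP27:GFP aggregation sensor were exposed to 5 μM nilotinib for 48 h in 0.5% EtOH vehicle. Sensor relocalization to foci was imaged by fluorescence microscopy, and green foci number and average area per cell were scored. Data are mean ± SD, n = 4–10, about 4700 cells per condition, compared by unpaired Student's t test.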

[7] = biological target: Heat shock protein beta-1 (Homo sapiens) (UniProt P04792); experiment: Aggregation in human HeLa cells expressing HSP27:GFP protein in sensor assessed as HSP27:GFP foci area per cell at 5 uM incubated for 48 hrs by green fluorescent protein based confocal microscopy (rvb = 0.6); outline: as §3

Chain of Heat shock protein beta-1 (Homo sapiens) (P04792 whole entry): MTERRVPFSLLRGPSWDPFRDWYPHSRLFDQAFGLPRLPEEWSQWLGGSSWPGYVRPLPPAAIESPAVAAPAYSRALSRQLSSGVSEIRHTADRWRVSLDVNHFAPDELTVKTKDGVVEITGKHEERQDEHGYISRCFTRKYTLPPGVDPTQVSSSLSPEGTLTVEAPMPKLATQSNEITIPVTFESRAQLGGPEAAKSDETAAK
Chain of Amyloid-beta precursor protein (Homo sapiens) (P05067 whole entry): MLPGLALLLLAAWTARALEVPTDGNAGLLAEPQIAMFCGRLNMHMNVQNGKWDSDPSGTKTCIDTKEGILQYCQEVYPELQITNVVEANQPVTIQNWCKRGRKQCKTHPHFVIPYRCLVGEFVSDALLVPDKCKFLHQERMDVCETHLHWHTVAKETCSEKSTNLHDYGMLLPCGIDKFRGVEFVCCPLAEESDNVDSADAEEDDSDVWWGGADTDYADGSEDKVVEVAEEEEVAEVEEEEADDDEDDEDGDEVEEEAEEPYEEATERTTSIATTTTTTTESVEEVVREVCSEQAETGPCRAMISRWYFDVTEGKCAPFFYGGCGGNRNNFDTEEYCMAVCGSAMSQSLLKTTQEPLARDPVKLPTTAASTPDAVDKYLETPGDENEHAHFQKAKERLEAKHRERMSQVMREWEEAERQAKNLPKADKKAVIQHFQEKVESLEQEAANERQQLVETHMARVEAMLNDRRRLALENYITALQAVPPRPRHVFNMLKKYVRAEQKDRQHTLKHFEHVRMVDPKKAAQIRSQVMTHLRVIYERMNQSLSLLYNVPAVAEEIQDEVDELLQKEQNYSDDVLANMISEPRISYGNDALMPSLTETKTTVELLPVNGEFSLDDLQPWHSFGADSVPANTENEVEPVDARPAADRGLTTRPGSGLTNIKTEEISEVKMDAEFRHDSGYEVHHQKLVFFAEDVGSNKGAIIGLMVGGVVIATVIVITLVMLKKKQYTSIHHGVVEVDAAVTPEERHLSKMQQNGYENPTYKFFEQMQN

Compound	Activity (HeLa)	Activity [1] [%]	inhibition [2]	Activity [3] [%]	Activity [4]	Activity [5]	Activity [6]	Activity [7] [um2]
CC(C)CCC[C@@H](C)[C@H]1CC[C@H]2[C@@H]3CC=C4c5c(nc6ccc(Cl)cc6c5-c5ccccc5)CC[C@]4(C)[C@H]3CC[C@]12C	Non-Toxic	50	inactive	50	Active	inactive		
Cc1c2c(nc3ccccc13)CC[C@@]1(C)C2=CC[C@H]2[C@@H]3CC[C@H]([C@H](C)CCCC(C)C)[C@@]3(C)CC[C@@H]21	Non-Toxic	50	Active	50	inactive	Active		
CC(C)CCC[C@@H](C)[C@H]1CC[C@H]2[C@@H]3CC=C4c5c(nc6ccc(Cl)cc6c5-c5ccccc5Cl)CC[C@]4(C)[C@H]3CC[C@]12C	Non-Toxic	50	Active	50	inactive	Active		
CC(C)CCC[C@@H](C)[C@H]1CC[C@H]2[C@@H]3CC=C4c5c(nc6ccccc6c5-c5ccccc5)CC[C@]4(C)[C@H]3CC[C@]12C	Non-Toxic	50	inactive	50	inactive	Active		
Cc1cn(-c2cc(NC(=O)c3ccc(C)c(Nc4nccc(-c5cccnc5)n4)c3)cc(C(F)(F)F)c2)cn1							3.96	7.5
